Data: ChEMBL document CHEMBL5131563, “Accelerated Identification of Cell Active KRAS Inhibitory Macrocyclic Peptides using Mixture Libraries and Automated Ligand Identification System (ALIS) Technology” (J Med Chem, 2022)
pEC50, pIC50: −log10 of the molar value. *1 amine or outer side, *2 acyl side, *3 side chain or, on linkers, in order; H or OH if unused. Where a SMILES comes first, the peptide text is derived from it. Bridges are numbered along the chain shown (N, C = ends). [ ]: non-standard residue; d: D form. X1 = O=C([C@@H]1[C@H](c2ccccc2)CCN1[*:1])[*:2]; Pro(3R-Ph) = O=C(O)[C@H]1NCC[C@@H]1c1ccccc1; Bip = N[C@@H](Cc1ccc(-c2ccccc2)cc1)C(=O)O; Lys(N3) = [N-]=[N+]=NCCCC[C@H](N)C(=O)O; Ala(cPent) = N[C@@H](CC1CCCC1)C(=O)O; hPhe = N[C@@H](CCc1ccccc1)C(=O)O; Cha = N[C@@H](CC1CCCCC1)C(=O)O; hLeu = CC(C)CC[C@H](N)C(=O)O; Nva = CCC[C@H](N)C(=O)O

Columns and labels:
GTPase KRas [1] = target: T1, GTPase KRas (Homo sapiens, UniProt P01116, G12D); test: Inhibition of recombinant biotinylated KRAS G12D mutant (unknown origin) assessed as inhibition of SOS-catalyzed nucleotide exchange preincubated for 60 mins followed by addition of human SOS protein and unlabeled GTP and measured after 60 mins by TR-FRET analysis
T1 sequence (P01116 whole entry G12D): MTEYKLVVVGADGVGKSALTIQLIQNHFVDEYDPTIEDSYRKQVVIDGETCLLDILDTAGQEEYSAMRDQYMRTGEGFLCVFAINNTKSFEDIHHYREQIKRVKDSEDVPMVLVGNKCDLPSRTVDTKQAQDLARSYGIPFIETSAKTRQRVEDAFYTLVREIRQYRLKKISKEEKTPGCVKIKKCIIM
Summary of the method: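 Biotinylated KRAS G12D was treated in EDTA buffer (1 h, RT), then loaded at 90 nM with 900 nM Bodipy-GDP and 15 nM Tb-streptavidin in Mg2+ buffer, HEPES pH 7.5 (6 h, RT). It was used at 1.5 nM assay solution with a 10-point, 3-fold DMSO compound series for 60 min at RT. A solution of 120 nM human SOS plus GTP was added for 60 min. The read-out was TR-FRET at 520/495 nm, normalized to DMSO and saturating-inhibitor controls, with a 4-parameter fit.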

[2] = Stability in human HeLa cell homogenate assessed as half life by LC-MS/MS analysis; format: ADME, cell-based
Summary of the method: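 HeLa cells suspended at 1 × 10^6 cells/mL, probe-sonicated on ice until homogeneous, stored frozen at –20 °C. Peptides incubated with homogenate (1 × 10^6 cells/mL equivalent); peptide loss over time quantified by LC-MS/MS to derive t1/2.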

GTPase KRas [3] = target: T1, GTPase KRas; test: Inhibition of KRAS in human ASPC1 cells harboring KRAS G12D mutant assessed as inhibition of ERK phosphorylation incubated for 2 hrs by AlphaScreen-based […] assay; format: cell-based
Summary of the method: (§1)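 AsPC-1 cells (KRAS G12D) were seeded at 15 000 cells/well in phenol-red-free RPMI with 10% FBS and 25 mM HEPES, then incubated overnight at 37 °C and 5% CO2. Medium was switched to serum-free before dosing. Cells were given a dose–response titration for 2 or 18 h at 37 °C, washed and lysed with protease inhibitors. Phospho-ERK and total ERK were read by AlphaScreen SureFire multiplex, using the pERK/total ERK ratio. Curves were fit with a 4-parameter logistic.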

GTPase KRas [4] = target: T1, GTPase KRas; test: Inhibition of KRAS in human ASPC1 cells harboring KRAS G12D mutant assessed as inhibition of ERK phosphorylation incubated for 18 hrs by AlphaScreen-based […] assay; format: cell-based; summary of the method: as §1
HeLa [5] = test: Cell permeability in human HeLa cells transfected with NanoLuc-HaloTag vector incubated for 4 hrs followed by treated with NanoBret618-azide ligand by NanoClick assay; format: ADME, cell-based
HeLa [6] = test: Cell permeability in human HeLa cells transfected with NanoLuc-HaloTag vector incubated for 18 hrs followed by treated with NanoBret618-azide ligand by NanoClick assay; format: ADME, cell-based

pIC50 (GTPase KRas [3]) | pIC50 (GTPase KRas [4]) | pEC50 (HeLa [5]) | pEC50 (HeLa [6]) | SMILES | pIC50 (GTPase KRas [1]) | half-life [2]
5.57 | 4.72 | 5.14 | 6.70 | CC[C@H](C)[C@@H]1NC(=O)[C@H](Cc2ccc(-c3ccccc3)cc2)NC(=O)[C@H](CC(C)C)NC(=O)[C@@H]2[C@H](c3ccccc3)CCN2C(=O)[C@@H](NC(=O)[C@H](CCCNC(=N)N)NC(=O)[C@H](CCCNC(=N)N)NC(=O)[C@H](CCCCN=[N+]=[N-])NC(C)=O)CSSC[C@@H](C(=O)N[C@@H](CCCNC(=N)N)C(=O)N[C@@H](CCCNC(=N)N)C(N)=O)NC(=O)[C@H](C(C)C)NC(=O)[C@@H]2CCCN2C(=O)[C@H](CC(=O)O)NC(=O)[C@H](Cc2ccc(O)cc2)NC(=O)[C@H](CO)NC1=O | > 9.00 | > 372 min
5.48 | 4.48 |  |  | CC[C@H](C)[C@@H]1NC(=O)[C@H](Cc2ccc(-c3ccccc3)cc2)NC(=O)[C@H](CC(C)C)NC(=O)[C@@H]2[C@@H](c3ccccc3)CCN2CC(=O)[C@@H](NC(=O)[C@H](CCCNC(=N)N)NC(=O)[C@H](CCCNC(=N)N)NC(C)=O)CSSC[C@@H](C(=O)N[C@@H](CCCNC(=N)N)C(=O)N[C@@H](CCCNC(=N)N)C(N)=O)NC(=O)[C@H](C(C)C)NC(=O)[C@@H]2CCCN2C(=O)[C@H](CC(=O)O)NC(=O)[C@H](Cc2ccc(O)cc2)NC(=O)[C@H](CO)NC1=O | > 9.00 | > 372 min
 |  |  |  | CC[C@H](C)[C@@H]1NC(=O)[C@H](CC2CCCCC2)NC(=O)[C@H](CC(C)C)NC(=O)[C@@H]2CCCN2C(=O)[C@@H](NC(=O)[C@H](CCCNC(=N)N)NC(=O)[C@H](CCCNC(=N)N)NC(C)=O)CSSC[C@@H](C(=O)N[C@@H](CCCNC(=N)N)C(=O)N[C@@H](CCCNC(=N)N)C(N)=O)NC(=O)[C@H](C(C)C)NC(=O)[C@@H]2CCCN2C(=O)[C@H](CC(=O)O)NC(=O)[C@H](Cc2ccc(O)cc2)NC(=O)[C@H](CO)NC1=O (Ac-RRCPL[Cha]ISYDPVCRR-NH2; disulfide 3-13) | 6.79 | 21 min
 |  |  |  | CC(=O)N[C@@H](CCCNC(=N)N)C(=O)N[C@@H](CCCNC(=N)N)C(=O)N[C@H]1CSSC[C@@H](C(=O)N[C@@H](CCCNC(=N)N)C(=O)N[C@@H](CCCNC(=N)N)C(N)=O)NC(=O)[C@H](C(C)C)NC(=O)[C@@H]2CCCN2C(=O)[C@H](CC(=O)O)NC(=O)[C@H](Cc2ccc(O)cc2)NC(=O)[C@H](CO)NC(=O)[C@H](CC2CCCC2)NC(=O)[C@H](CC2CCCCC2)NC(=O)[C@H](CC(C)C)NC(=O)[C@@H]2CCCN2C1=O (Ac-RRCPL[Cha][Ala(cPent)]SYDPVCRR-NH2; disulfide 3-13) | < 4.95 | 21 min
 |  |  |  | CCC[C@@H]1NC(=O)[C@H](CC2CCCCC2)NC(=O)[C@H](CC(C)C)NC(=O)[C@@H]2CCCN2C(=O)[C@@H](NC(=O)[C@H](CCCNC(=N)N)NC(=O)[C@H](CCCNC(=N)N)NC(C)=O)CSSC[C@@H](C(=O)N[C@@H](CCCNC(=N)N)C(=O)N[C@@H](CCCNC(=N)N)C(N)=O)NC(=O)[C@H](C(C)C)NC(=O)[C@@H]2CCCN2C(=O)[C@H](CC(=O)O)NC(=O)[C@H](Cc2ccc(O)cc2)NC(=O)[C@H](CO)NC1=O (Ac-RRCPL[Cha][Nva]SYDPVCRR-NH2; disulfide 3-13) | < 4.95 | 27 min
 |  |  |  | CC(=O)N[C@@H](CCCNC(=N)N)C(=O)N[C@@H](CCCNC(=N)N)C(=O)N[C@H]1CSSC[C@@H](C(=O)N[C@@H](CCCNC(=N)N)C(=O)N[C@@H](CCCNC(=N)N)C(N)=O)NC(=O)[C@H](C(C)C)NC(=O)[C@@H]2CCCN2C(=O)[C@H](CC(=O)O)NC(=O)[C@H](Cc2ccc(O)cc2)NC(=O)[C@H](CO)NC(=O)[C@H](CCC(C)C)NC(=O)[C@H](CC2CCCCC2)NC(=O)[C@H](CC(C)C)NC(=O)[C@@H]2CCCN2C1=O (Ac-RRCPL[Cha][hLeu]SYDPVCRR-NH2; disulfide 3-13) | < 4.95 | 25 min
 |  |  |  | CC[C@H](C)[C@@H]1NC(=O)[C@H](CCc2ccccc2)NC(=O)[C@H](CC(C)C)NC(=O)[C@@H]2CCCN2C(=O)[C@@H](NC(=O)[C@H](CCCNC(=N)N)NC(=O)[C@H](CCCNC(=N)N)NC(C)=O)CSSC[C@@H](C(=O)N[C@@H](CCCNC(=N)N)C(=O)N[C@@H](CCCNC(=N)N)C(N)=O)NC(=O)[C@H](C(C)C)NC(=O)[C@@H]2CCCN2C(=O)[C@H](CC(=O)O)NC(=O)[C@H](Cc2ccc(O)cc2)NC(=O)[C@H](CO)NC1=O (Ac-RRCPL[hPhe]ISYDPVCRR-NH2; disulfide 3-13) | 5.86 | 37 min
 |  |  |  | CC(=O)N[C@@H](CCCNC(=N)N)C(=O)N[C@@H](CCCNC(=N)N)C(=O)N[C@H]1CSSC[C@@H](C(=O)N[C@@H](CCCNC(=N)N)C(=O)N[C@@H](CCCNC(=N)N)C(N)=O)NC(=O)[C@H](C(C)C)NC(=O)[C@@H]2CCCN2C(=O)[C@H](CC(=O)O)NC(=O)[C@H](Cc2ccc(O)cc2)NC(=O)[C@H](CO)NC(=O)[C@H](CC2CCCC2)NC(=O)[C@H](CCc2ccccc2)NC(=O)[C@H](CC(C)C)NC(=O)[C@@H]2CCCN2C1=O (Ac-RRCPL[hPhe][Ala(cPent)]SYDPVCRR-NH2; disulfide 3-13) | < 4.95 | 16 min
 |  |  |  | CCC[C@@H]1NC(=O)[C@H](CCc2ccccc2)NC(=O)[C@H](CC(C)C)NC(=O)[C@@H]2CCCN2C(=O)[C@@H](NC(=O)[C@H](CCCNC(=N)N)NC(=O)[C@H](CCCNC(=N)N)NC(C)=O)CSSC[C@@H](C(=O)N[C@@H](CCCNC(=N)N)C(=O)N[C@@H](CCCNC(=N)N)C(N)=O)NC(=O)[C@H](C(C)C)NC(=O)[C@@H]2CCCN2C(=O)[C@H](CC(=O)O)NC(=O)[C@H](Cc2ccc(O)cc2)NC(=O)[C@H](CO)NC1=O (Ac-RRCPL[hPhe][Nva]SYDPVCRR-NH2; disulfide 3-13) | < 4.95 | 15 min
 |  |  |  | CC(=O)N[C@@H](CCCNC(=N)N)C(=O)N[C@@H](CCCNC(=N)N)C(=O)N[C@H]1CSSC[C@@H](C(=O)N[C@@H](CCCNC(=N)N)C(=O)N[C@@H](CCCNC(=N)N)C(N)=O)NC(=O)[C@H](C(C)C)NC(=O)[C@@H]2CCCN2C(=O)[C@H](CC(=O)O)NC(=O)[C@H](Cc2ccc(O)cc2)NC(=O)[C@H](CO)NC(=O)[C@H](CCC(C)C)NC(=O)[C@H](CCc2ccccc2)NC(=O)[C@H](CC(C)C)NC(=O)[C@@H]2CCCN2C1=O (Ac-RRCPL[hPhe][hLeu]SYDPVCRR-NH2; disulfide 3-13) | < 4.95 | 14 min
5.21 | 5.17 | 5.83 | 6.83 | CC(=O)N[C@@H](CCCCN=[N+]=[N-])C(=O)N[C@@H](CCCNC(=N)N)C(=O)N[C@@H](CCCNC(=N)N)C(=O)N[C@H]1CSSC[C@@H](C(=O)N[C@@H](CCCNC(=N)N)C(=O)N[C@@H](CCCNC(=N)N)C(N)=O)NC(=O)[C@H](C(C)C)NC(=O)[C@@H]2CCCN2C(=O)[C@H](CC(=O)O)NC(=O)[C@H](Cc2ccc(O)cc2)NC(=O)[C@H](CO)NC(=O)[C@H](C)NC(=O)[C@H](Cc2ccc(-c3ccccc3)cc2)NC(=O)[C@H](CC(C)C)NC(=O)[C@@H]2[C@@H](c3ccccc3)CCN2C1=O (Ac-[Lys(N3)]RRC[Pro(3R-Ph)]L[Bip]ASYDPVCRR-NH2; disulfide 4-14) | > 9.00 | > 372 min

SMILES | pIC50 (GTPase KRas [3]) | pIC50 (GTPase KRas [4]) | pEC50 (HeLa [5]) | pEC50 (HeLa [6]) | pIC50 (GTPase KRas [1]) | half-life [2]
CC[C@H](C)[C@@H]1NC(=O)[C@H](Cc2ccc(-c3ccccc3)cc2)NC(=O)[C@H](CC(C)C)NC(=O)[C@@H]2[C@H](c3ccccc3)CCN2C(=O)[C@@H](NC(=O)[C@H](CCCNC(=N)N)NC(=O)[C@H](CCCNC(=N)N)NC(C)=O)CSSC[C@@H](C(=O)N[C@@H](CCCNC(=N)N)C(=O)N[C@@H](CCCNC(=N)N)C(N)=O)NC(=O)[C@H](C(C)C)NC(=O)[C@@H]2CCCN2C(=O)[C@H](CC(=O)O)NC(=O)[C@H](Cc2ccc(O)cc2)NC(=O)[C@H](CO)NC(=O)[C@H](C)NC1=O (Ac-RRC[X1]L[Bip]IASYDPVCRR-NH2; disulfide 3-14) | 5.42 | 5.41 |  |  | > 9.00 | > 372 min
